According to BindingDB's records for doi:10.1021/jm00027a001 (Telios Pharmaceuticals, 1994):
pIC50: −log10 of the molar value. *1 amine or outer side, *2 acyl side, *3 side chain or, on linkers, in order; H or OH if unused. Where a SMILES comes first, the peptide text is derived from it. Bridges are numbered along the chain shown (N, C = ends). X2 = N[C@H](C(=O)[*:1])C1(S[*:2])CCCCC1

Experiments:
[1] = molecular target: Integrin alpha-V/beta-5 (Homo sapiens, UniProt P06756+P18084); experiment: Binding affinity against integrin alpha V-beta5 in enzyme linked immunosorbent assay (ELISA)
In short: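 It is added to wells coated with human vitronectin in 0.1 M carbonate, pH 9.6, with 10-fold serial peptide dilutions for 3 h at room temperature. Detection uses rabbit anti-VnR, HRP anti-rabbit IgG and o-phenylenediamine/H2O2.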

[2] = molecular target: Integrin alpha-IIb/beta-3 (Homo sapiens, UniProt P05106+P08514); experiment: Binding affinity against integrin alpha 2b-beta 3 in enzyme linked immunosorbent assay (ELISA)
In short: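 Purified human platelet αIIbβ3 (from outdated platelets, octyl glucoside extract) in TBS with 20 mM octyl glucoside, 2 mM MgCl2 and 2 mM CaCl2 binds to plate-coated human fibrinogen (10 µg/mL in TBS) with 10-fold serial peptide dilutions for 3 h at room temperature. Bound receptor is detected with rabbit anti-αIIbβ3, then HRP anti-rabbit IgG, with o-phenylenediamine/H2O2 at pH 5.0. IC50 is reported.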

[3] = molecular target: Integrin alpha-5/beta-1 (Homo sapiens, UniProt P05556+P08648); experiment: Binding affinity against integrin alpha5-beta1 in enzyme linked immunosorbent assay (ELISA)
Integrin alpha-5/beta-1, sequence (P05556 21-798 limits assumed): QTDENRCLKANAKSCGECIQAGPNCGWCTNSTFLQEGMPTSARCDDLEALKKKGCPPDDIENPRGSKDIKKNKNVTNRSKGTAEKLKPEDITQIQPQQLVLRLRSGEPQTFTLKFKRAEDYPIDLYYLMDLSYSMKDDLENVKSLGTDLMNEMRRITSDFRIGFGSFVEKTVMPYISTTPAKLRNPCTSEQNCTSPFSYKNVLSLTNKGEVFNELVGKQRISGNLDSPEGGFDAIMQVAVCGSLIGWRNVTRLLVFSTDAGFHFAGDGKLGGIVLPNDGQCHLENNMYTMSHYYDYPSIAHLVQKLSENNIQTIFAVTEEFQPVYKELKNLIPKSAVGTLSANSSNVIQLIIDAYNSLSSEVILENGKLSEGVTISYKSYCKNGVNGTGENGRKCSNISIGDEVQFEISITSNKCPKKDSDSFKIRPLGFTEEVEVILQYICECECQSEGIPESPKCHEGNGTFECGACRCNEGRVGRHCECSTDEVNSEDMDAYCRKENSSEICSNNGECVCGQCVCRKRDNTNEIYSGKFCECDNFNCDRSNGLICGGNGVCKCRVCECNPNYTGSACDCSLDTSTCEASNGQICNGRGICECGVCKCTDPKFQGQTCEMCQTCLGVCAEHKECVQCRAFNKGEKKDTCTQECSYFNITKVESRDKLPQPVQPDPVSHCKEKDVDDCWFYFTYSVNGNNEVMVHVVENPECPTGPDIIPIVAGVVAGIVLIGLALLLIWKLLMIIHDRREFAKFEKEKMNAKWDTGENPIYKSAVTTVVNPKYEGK
Integrin alpha-5/beta-1, sequence (P08648 42-894 limits assumed): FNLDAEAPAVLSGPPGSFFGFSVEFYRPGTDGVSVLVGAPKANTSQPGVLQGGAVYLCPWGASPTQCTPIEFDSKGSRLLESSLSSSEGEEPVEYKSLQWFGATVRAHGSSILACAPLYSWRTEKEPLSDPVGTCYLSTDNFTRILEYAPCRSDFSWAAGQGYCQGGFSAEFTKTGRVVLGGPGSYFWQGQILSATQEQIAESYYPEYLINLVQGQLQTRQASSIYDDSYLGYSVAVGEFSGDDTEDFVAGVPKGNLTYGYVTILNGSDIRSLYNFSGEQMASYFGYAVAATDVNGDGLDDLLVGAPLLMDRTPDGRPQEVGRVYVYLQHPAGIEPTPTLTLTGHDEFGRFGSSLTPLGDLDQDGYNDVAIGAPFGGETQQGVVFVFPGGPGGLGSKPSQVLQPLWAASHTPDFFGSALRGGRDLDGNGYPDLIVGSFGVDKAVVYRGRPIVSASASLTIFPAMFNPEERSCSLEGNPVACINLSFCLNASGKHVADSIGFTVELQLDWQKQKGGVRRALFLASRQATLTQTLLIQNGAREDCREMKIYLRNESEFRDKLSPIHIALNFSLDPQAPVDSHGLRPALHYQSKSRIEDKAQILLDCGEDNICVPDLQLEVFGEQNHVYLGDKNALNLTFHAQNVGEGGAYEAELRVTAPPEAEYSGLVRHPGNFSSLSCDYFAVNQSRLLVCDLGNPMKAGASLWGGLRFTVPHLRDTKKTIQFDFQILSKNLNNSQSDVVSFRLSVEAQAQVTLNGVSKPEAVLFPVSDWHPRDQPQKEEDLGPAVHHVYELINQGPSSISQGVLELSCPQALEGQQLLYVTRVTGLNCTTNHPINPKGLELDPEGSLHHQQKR
Integrin alpha-5/beta-1, sequence (P08648 895-1049 limits assumed): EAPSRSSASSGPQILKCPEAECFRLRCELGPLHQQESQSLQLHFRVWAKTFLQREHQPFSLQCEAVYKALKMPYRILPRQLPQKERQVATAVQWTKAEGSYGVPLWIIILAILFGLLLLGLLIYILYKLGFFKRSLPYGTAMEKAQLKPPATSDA

Integrin alpha-IIb/beta-3, sequence (P05106 27-788 limits assumed): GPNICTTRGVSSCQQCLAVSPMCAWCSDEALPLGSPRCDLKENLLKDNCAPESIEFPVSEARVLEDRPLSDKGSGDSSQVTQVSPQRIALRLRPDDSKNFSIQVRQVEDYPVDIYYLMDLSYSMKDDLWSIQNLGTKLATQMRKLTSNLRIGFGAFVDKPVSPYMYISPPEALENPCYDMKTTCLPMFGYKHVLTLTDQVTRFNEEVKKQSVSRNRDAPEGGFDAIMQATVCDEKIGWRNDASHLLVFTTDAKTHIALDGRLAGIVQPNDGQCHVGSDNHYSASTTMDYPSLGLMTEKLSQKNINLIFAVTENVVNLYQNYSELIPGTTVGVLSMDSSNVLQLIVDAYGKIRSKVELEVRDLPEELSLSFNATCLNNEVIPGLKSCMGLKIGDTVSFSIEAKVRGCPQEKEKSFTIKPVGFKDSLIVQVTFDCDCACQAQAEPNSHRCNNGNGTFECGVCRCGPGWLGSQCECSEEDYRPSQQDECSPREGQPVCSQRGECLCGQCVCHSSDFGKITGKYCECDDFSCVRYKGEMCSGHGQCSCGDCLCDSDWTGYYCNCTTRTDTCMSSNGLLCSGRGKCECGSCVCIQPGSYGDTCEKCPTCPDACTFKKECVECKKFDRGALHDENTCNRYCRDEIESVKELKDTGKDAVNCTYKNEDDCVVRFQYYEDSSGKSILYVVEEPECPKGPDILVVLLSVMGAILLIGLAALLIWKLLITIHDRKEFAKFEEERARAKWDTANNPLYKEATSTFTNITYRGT
Integrin alpha-IIb/beta-3, sequence (P08514 32-887 limits assumed): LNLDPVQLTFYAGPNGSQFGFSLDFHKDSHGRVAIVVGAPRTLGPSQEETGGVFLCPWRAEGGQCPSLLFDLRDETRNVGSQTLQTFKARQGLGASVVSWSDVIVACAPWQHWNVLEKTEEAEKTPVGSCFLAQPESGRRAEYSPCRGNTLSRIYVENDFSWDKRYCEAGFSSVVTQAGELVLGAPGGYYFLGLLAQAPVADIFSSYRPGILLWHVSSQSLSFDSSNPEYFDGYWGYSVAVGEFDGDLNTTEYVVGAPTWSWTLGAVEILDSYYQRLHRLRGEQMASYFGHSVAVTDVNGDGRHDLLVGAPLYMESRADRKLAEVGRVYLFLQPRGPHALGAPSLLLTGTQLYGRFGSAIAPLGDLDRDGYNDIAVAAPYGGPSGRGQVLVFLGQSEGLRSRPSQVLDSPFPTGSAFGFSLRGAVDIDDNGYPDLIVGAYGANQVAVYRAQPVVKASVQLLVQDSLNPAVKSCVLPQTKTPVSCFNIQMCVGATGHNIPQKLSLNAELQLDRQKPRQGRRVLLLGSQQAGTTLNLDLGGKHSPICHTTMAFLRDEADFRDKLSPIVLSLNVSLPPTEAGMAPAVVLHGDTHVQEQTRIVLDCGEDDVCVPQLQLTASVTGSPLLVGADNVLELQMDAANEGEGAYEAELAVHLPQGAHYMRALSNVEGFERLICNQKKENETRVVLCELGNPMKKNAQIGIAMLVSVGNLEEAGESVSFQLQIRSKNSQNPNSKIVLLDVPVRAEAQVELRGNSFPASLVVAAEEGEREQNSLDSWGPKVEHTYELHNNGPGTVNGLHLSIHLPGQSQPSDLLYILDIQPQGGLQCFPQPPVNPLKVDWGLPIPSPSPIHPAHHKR
Integrin alpha-IIb/beta-3, sequence (P08514 891-1039 limits assumed): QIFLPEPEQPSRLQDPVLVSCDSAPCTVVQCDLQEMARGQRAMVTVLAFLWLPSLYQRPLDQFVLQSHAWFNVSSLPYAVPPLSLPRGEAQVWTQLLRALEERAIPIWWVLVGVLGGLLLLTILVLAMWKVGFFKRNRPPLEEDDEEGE

Q: COc1ccc(C[C@@H]2NC(=O)[C@H](CC(=O)O)NC(=O)CNC(=O)[C@H](CCCN=C(N)N)NC(=O)[C@H](Cc3c[nH]cn3)NC(=O)[C@H](CC(N)=O)NC(=O)[C@@H](N)CCC/N=C(/N)NC(=O)[C@@H](N)C3(CCCCC3)SSC[C@@H](C(=O)N[C@@H](CCCN=C(N)N)C(=O)O)NC(=O)[C@H](CCCN=C(N)N)NC2=O)cc1 [R(Pmc)-N-H-R-G-D-(Y-OMe)-R-C-R] (H-RNHRGDY(Me)RCR-OH; linker 1-9 via X2) was tested. Which pIC50 [1] did it give?
A: Its pIC50 is 5.33.

Q: And the pIC50 [2]?
A: The pIC50 was 5.33.

Q: How did the pIC50 [3] turn out when COc1ccc(C[C@@H]2NC(=O)[C@H](CC(=O)O)NC(=O)CNC(=O)[C@H](CCCN=C(N)N)NC(=O)[C@H](Cc3c[nH]cn3)NC(=O)[C@H](CCCN=C(N)N)NC(=O)[C@@H](N)CCC/N=C(/N)NC(=O)[C@@H](N)C3(CCCCC3)SSC[C@@H](C(=O)N[C@@H](CCCN=C(N)N)C(=O)O)NC(=O)[C@H](CCCN=C(N)N)NC2=O)cc1 [R(Pmc)-G-H-R-G-D-(Y-OMe)-R-C-R] (H-RRHRGDY(Me)RCR-OH; linker 1-9 via X2) was run?
A: The pIC50 was 5.21.

Q: What about the pIC50 [2] of the same compound?
A: The pIC50 was 5.21.
